Screens: PubChem, several laboratories
Mcl1-Noxa inh – Mcl-1/Noxa binding inhibitors, primary screen, biochemical, TR-FRET, 1536-well; Induced myeloid leukemia cell differentiation protein Mcl-1 (Homo sapiens), Q07820; TR-FRET Mcl-1/Noxa peptide binding, 2 h; inhibition, % at 21.7 µM; 220,000 tested, 1.5% active; AID 1022, 2008;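 active means compounds that cut the protein-peptide binding signal by more than 50% relative to plate controls in a single-dose test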;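 further: His-tagged Mcl-1 with rhodamine Noxa BH3 peptide and terbium anti-His antibody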
Mcl-1 Bim block – inhibitors of Bim peptide binding to Mcl-1, primary screen, biochemical, bead-based flow cytometry, multiplex; Induced myeloid leukemia cell differentiation protein Mcl-1 (Homo sapiens), Q07820; Bim peptide-Mcl-1 binding; inhibition, % at 10 µM; 190,000 tested, 0.1% active; in the data active means inhibition above about 40%
MCL1 BIM primary – inhibitors of MCL1 binding to BIM-BH3, primary screen, biochemical, fluorescence polarization; GST-MCL1 / FITC-Bim-BH3 fluorescence polarization; 320,000 tested, 0.68% active; inhibition, % at 10.9 µM; AID 2057, 2009;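 active means inhibition above the mean inhibition of all tested compounds plus 3 SD, set per campaign, cut at about 40% in these data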;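 further: higher means more loss of mP so more displacement of Bim peptide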
Mcl1-Bid inh – Mcl-1/Bid binding inhibitors, primary screen, biochemical, TR-FRET, 1536-well | 220,000 tested, 0.97% active | Induced myeloid leukemia cell differentiation protein Mcl-1 (Homo sapiens), Q07820 | TR-FRET Mcl-1/Bid-Dy647 peptide binding | inhibition, % at 21.7 µM;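 active means compounds that cut the binding signal by more than half at the single screening dose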;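 further: His-tagged Mcl-1 with europium anti-His antibody binding Bid BH3 peptide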
T cell modulator – modulators of CD8 T cell-vesicle binding, primary screen, mouse 2C CD8+ T cells, flow cytometry. response (vesicle binding), % at 7 µM. 2C CD8+ T cell-vesicle binding; active compounds read low. AID 2052, 2009. 330,000 tested, 0.068% active;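 active means response, share of CD8 T cells binding vesicles, and their 90th percentile fluorescence all below set limits, cut at about 80% in these data, passing the limit was not always enough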;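 further: values below 100% mean blocked vesicle binding to the CD8+ T cells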
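Test system: purified 2C TCR transgenic mouse naive CD8+ T cells. Probe or stimulus: QL9-peptide-loaded Drosophila micro-vesicles bearing Ld, ICAM-1 and B7-1. Incubation: binding step 1.5 h, 37 °C, antibody labelling 20 min, ice. Measured by: flow cytometry of vesicle-bound cells.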
Pemphigus Ab inh – inhibitors of pemphigus antibody binding to DSG3, primary screen, biochemical, bead-based, flow cytometry, scFv-GFP. DSG3-coupled beads, scFv-anti-DSG3-GFP binding; active compounds read low. binding (percent of control), % at 10 µM. 310,000 tested, 0.48% active. AID 588358, 2011;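 active means binding more than 3 SD below its plate's average and above zero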;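 further: hits lower antibody fragment binding to DSG3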
A number is an active result; . = inactive; / = no result shown. A selection: hits, their analogues and other compounds. The true share with any hit is near 2.3%.

SMILES	Mcl1-Noxa inh	Mcl-1 Bim block	MCL1 BIM primary	Mcl1-Bid inh	T cell modulator	Pemphigus Ab inh
CCCN(CCC)CCNC(=O)C1CC(=O)N(c2ccc(OC)cc2)C1c1ccc(OC)cc1 (stereo not given)	.	.	.	60	.	/
COc1ccc2c(c1)CCC1C2CCC2(C)C(O)C(=O)CC12 (stereo not given)	/	/	/	/	/	.
Cc1ccc(C(=O)NCC(C)(C)N2CCOCC2)s1	.	.	.	.	.	.
CCC(CC)C(=O)NCc1ccc2c(c1)cc(C)n2C	.	.	.	.	.	/
Nc1[nH]n2c(=O)cc(-c3ccccc3)nc2c1N=Nc1ccc2c(c1)OCO2	60	.	.	.	.	/
O=[N+]([O-])c1ccc(N/N=C/c2cn(Cc3ccc(F)cc3)c3ccccc23)nc1	56.8	.	.	93.6	.	.
CC1CC(C)(C)CC2(C1)NC(=O)N(CC(=O)Nc1ccc(N3CCCCC3)cc1)C2=O (stereo not given)	/	/	.	/	.	.
CC1(C)C(c2cccs2)=[N+]([O-])C2(CCCCC/C2=N\O)N1O (stereo not given)	.	.	.	56.8	.	.
COc1ccc2[nH]c(=O)cc(C(=O)O)c2c1	.	.	.	.	.	.
Cn1ncc([N+](=O)[O-])c1C(=O)Nc1cccc(Cl)c1	/	/	.	/	.	.
O=S(=O)(Nc1cccc(S(=O)(=O)N2CCCC2)c1)c1cccc(Br)c1	/	/	.	/	.	/
Cc1ccccc1OCC(=O)OCC(=O)NC1CCCC(C)C1C (stereo not given)	/	/	/	/	/	.
Cc1cc(NC(=O)CCN2C(=O)/C(=C\c3ccccc3)SC2=S)no1	71	/	.	.	.	.
COc1ccc2[nH]c3c(c2c1)CCN1C(=O)C(CC(=O)NCC24CC5CC(CC(C5)C2)C4)C[C@H](C(=O)N(C(C)C)C(C)C)[C@@]31C (stereo not given in full)	/	/	/	/	/	.
FC(F)(F)c1nc(-c2cccs2)ncc1-c1nnnn1-c1ccc(Cl)cc1	.	.	.	64.8	.	.
COC(=O)/C=C1/SC(=Nc2ccc(C)cc2C)NC1=O	.	.	.	98.1	.	.
CN(Cc1ccccc1)C(=O)C1CCN(Cc2ccc(F)cc2)CC1	.	.	.	55	.	.
COc1ccccc1N1C(=O)C(Cl)=C(Nc2ccccc2O)C1=O	76	.	/	.	/	.
COc1ccc(CCNC(=O)c2cc(-c3ccccn3)nc3c(Cl)cccc23)cc1OC	.	88	.	.	.	.
CC1(C)CC(=O)C2=C(C1)N(c1cccc(O)c1)C1=C(C2)C(=O)CC(C)(C)C1	.	.	74.5	.	.	.
CN(C)c1ccc(Sc2nnc(NC(=O)Nc3ccc(Cl)cc3Cl)s2)cc1	89	.	.	.	.	.
Cc1ccc(C(CCN(Cc2ccccc2)C(=O)c2ccco2)c2ccco2)cc1 (stereo not given)	.	.	.	.	.	.
Cc1cc(C)n(CC(=O)n2nc(C)cc2C)n1	.	.	.	.	.	.
O=C(Nc1nnc(-c2ccccc2Cl)o1)c1cc2cc([N+](=O)[O-])ccc2s1	55	.	/	.	/	/
COc1ccc2c(=O)c3c(=O)n(-c4ccccc4)c(-c4ccco4)nc3oc2c1	.	.	.	.	.	.
SMILES	Mcl1-Noxa inh	Mcl-1 Bim block	MCL1 BIM primary	Mcl1-Bid inh	T cell modulator	Pemphigus Ab inh
Cc1ccc(C(=O)NC(=S)c2c(C)cc3ccccn23)cc1	/	/	/	/	/	.
CC1CC1C(=O)Nc1ccc(S(=O)(=O)N2CCCCC2)cc1 (stereo not given)	/	/	/	/	/	.
CC1(C)CC(=O)C/C(=N/NC(=O)COc2ccc3ccccc3c2Br)C1	/	/	.	/	.	.
CC1(c2cccc3ccccc23)NC(=O)N(CC(=O)NC2CCS(=O)(=O)C2)C1=O (stereo not given)	.	.	.	97.7	.	.
Cc1csc(NC(=O)c2ccncc2)n1	64	/	.	.	.	.
Cc1nc2cc(C(=O)O)ccc2s1	.	.	.	.	.	.
O=C(c1ccccc1C(=O)N1CCN(c2ccccc2)CC1)N1CCN(c2ccccc2)CC1	.	.	46	.	.	.
